Active and inactive are the calls of the source. The rule behind the calls is not given here.
Key:
[1] = Antiproliferative activity against human HuNS1 cells assessed as reduction in cell viability after 72 hrs by CellTiter-Glo assay; type: functional, cell-based; conditions: HuNS1, 72 h
In short: (§1)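 Cells seeded in 96-well plates, left overnight at 37°C, then exposed to a range of test concentrations for 72 h. Viability read by CellTiter-Glo luminescence; IC50 from four-parameter curve fit. Lines kept at 37°C, 5% CO2, in recommended growth medium.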

[2] = Antiproliferative activity against human SK-ES cells assessed as reduction in cell viability after 72 hrs by CellTiter-Glo assay; type: functional, cell-based; in short: as §1
[3] = Antiproliferative activity against human SUPM2 cells assessed as reduction in cell viability after 72 hrs by CellTiter-Glo assay; type: functional, cell-based; conditions: SUP-M2, 72 h; in short: as §1
MCF7 [4] = experiment: Induction of cell cycle arrest in human MCF7 cells assessed as decrease in cells accumulation at G2/M phase at 0.03 to 10 uM incubated for 24 to 48 hrs by propidium iodide staining based flow cytometric analysis; type: functional; conditions: dose 0.03-10 µM, time lower 24.0 hrs, time upper […]
In short: (§2)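 COLO 205, MCF-7 or NCI-H929 cells seeded in 96-well plates overnight at 37°C, then exposed to DMSO or increasing compound concentrations for 24 or 48 h. Fixed and stained with propidium iodide (Vindelov method), then analysed by flow cytometry for sub-G1, G1, S and G2-M fractions. Experiment repeated twice.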

MCF7 [5] = experiment: Induction of cell cycle arrest in human MCF7 cells assessed as cells accumulation at G1 phase at 1 umol/L incubated for 48 hrs by propidium iodide staining based flow cytometric analysis (reference value: 67%); type: functional; conditions: dose 1 µmol/L, at 1 µM; in short: as §2
[6] = Toxicity in nu/nu CD-1 mouse xenografted with human COLO 205 cells assessed as reduction in body weight at 30 mg/kg, po administered twice daily for 21 days relative to control; type: organism-based; design: scale not given: the % may be the effect or the level left; conditions: in vivo, 504 h, time 21 day
[7] = In vivo inhibition of IGF1R in mouse NIH-3T3/LISN cells implanted in IGF1-stimulated nu/nu CD-1 mouse assessed as reduction in IGF1R phosphorylation at 30 mg/kg, po pretreated for 4 to 8 hrs followed by IGF1 stimulation and measured after 10 min by […] relative to control; type: functional; conditions: time 240-490 min
In short: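 Time course: tumor-bearing female nu/nu CD-1 mice, three per group, given a single oral 30 mg/kg dose or vehicle. IGF-I given 10 min before blood and tumor collection at each time point. Tumor phospho-IGF-IR/total IGF-IR measured by capture-plate europium phosphotyrosine assay and expressed as % of ligand-stimulated control.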

Aurora kinase B = Aurora kinase B (Homo sapiens, UniProt Q96GD4); experiment: Inhibition of Aurora B (unknown origin)
Chain of Aurora kinase B (Q96GD4 whole entry): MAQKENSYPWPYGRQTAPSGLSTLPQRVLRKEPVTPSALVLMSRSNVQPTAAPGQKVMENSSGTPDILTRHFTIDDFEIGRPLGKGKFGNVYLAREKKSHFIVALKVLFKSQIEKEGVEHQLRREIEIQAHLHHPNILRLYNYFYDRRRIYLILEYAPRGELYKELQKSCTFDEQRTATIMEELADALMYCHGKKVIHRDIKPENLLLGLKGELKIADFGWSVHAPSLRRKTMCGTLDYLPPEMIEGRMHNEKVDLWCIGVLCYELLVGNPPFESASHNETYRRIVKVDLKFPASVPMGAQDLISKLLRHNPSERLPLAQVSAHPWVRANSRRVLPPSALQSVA

[8] = Inhibition of CDK2/CyclinA (unknown origin); design: species or system Homo sapiens
[9] = target: Serine/threonine-protein kinase SIK2 (Homo sapiens, UniProt Q9H0K1); experiment: Inhibition of SIK2 (unknown origin)
Chain of Serine/threonine-protein kinase SIK2 (Q9H0K1 whole entry): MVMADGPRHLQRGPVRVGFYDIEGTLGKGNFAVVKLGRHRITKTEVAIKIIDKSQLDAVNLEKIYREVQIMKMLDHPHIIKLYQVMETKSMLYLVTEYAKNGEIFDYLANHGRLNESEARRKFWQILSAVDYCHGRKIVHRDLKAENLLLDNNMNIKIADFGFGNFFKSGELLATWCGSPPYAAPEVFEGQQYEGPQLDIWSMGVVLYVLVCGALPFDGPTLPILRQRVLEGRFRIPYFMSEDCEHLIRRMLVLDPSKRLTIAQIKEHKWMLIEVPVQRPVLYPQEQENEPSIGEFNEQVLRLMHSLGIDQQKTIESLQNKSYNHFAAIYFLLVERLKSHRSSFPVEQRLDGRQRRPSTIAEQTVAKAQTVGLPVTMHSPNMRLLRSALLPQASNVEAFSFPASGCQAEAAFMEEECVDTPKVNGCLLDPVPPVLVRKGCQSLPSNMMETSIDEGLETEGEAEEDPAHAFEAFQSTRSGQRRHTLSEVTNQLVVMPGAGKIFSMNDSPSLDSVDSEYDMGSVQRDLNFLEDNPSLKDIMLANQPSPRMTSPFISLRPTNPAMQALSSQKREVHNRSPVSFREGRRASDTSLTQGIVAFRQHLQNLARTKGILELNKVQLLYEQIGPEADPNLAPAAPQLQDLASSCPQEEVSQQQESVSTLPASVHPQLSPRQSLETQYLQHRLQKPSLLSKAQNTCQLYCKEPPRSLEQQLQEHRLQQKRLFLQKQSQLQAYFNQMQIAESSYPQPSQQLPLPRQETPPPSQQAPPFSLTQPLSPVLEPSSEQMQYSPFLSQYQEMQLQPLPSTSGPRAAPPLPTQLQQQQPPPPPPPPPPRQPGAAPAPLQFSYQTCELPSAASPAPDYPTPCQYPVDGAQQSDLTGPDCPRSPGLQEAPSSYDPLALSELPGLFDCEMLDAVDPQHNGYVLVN

[10] = target: Calcium/calmodulin-dependent protein kinase type IV (Homo sapiens) (UniProt Q16566); experiment: Inhibition of C-terminal His6-tagged recombinant full length human CaMKIV expressed in baculovirus infected Sf21 cells at 0.3 uM by filter binding assay relative to control
In short: (§3)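 KinaseProfiler panel of 233 kinases: radiometric filter-binding activity assays with compound at 0.3 or 3 µmol/L. Read-out is percent inhibition.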

[11] = Inhibition of C-terminal His6-tagged human full length CDK2/N-terminal GST-tagged human full length cyclinA expressed in baculovirus infected Sf21 cells at 0.3 uM by filter binding assay relative to control; conditions: condition cancer
In short: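 Run in an outsourced profiling panel of 233 kinases. Each kinase was tested with radiometric filter-binding activity assays at a single inhibitor concentration of 0.3 µmol/L. Inhibitor stock was 10 mmol/L in DMSO. Inhibition is reported as percent relative to control.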

[12] = Inhibition of N-terminal His6-tagged recombinant full-length human CDK5/N-terminal GST-tagged recombinant full-length human p35 expressed in baculovirus infected Sf21 cells at 0.3 uM by filter binding assay relative to control; conditions: condition cancer
In short: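 Outsourced single-concentration screen in a commercial panel of 233 protein kinases, run as radiometric filter-binding activity assays. Test agent was tested at 0.3 or 3 µmol/L, as given in each line, from a 10 mmol/L DMSO stock. Activity is expressed as percent inhibition relative to control.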

[13] = target: Macrophage colony-stimulating factor 1 receptor (Homo sapiens) (UniProt P07333); experiment: Inhibition of N-terminal His6-tagged recombinant human Fms (538 to end residues) expressed in baculovirus infected Sf21 cells at 0.3 uM by filter binding assay relative to control
[14] = target: Serine/threonine-protein kinase Nek3 (Homo sapiens) (UniProt P51956); experiment: Inhibition of N-terminal 6His-tagged recombinant full length human NEK3 expressed in baculovirus infected Sf21 cells at 0.3 uM by filter binding assay relative to control; in short: as §3
[15] = Inhibition of recombinant mouse N-terminal 6His-tagged full length P110alpha/full length mouse […] expressed in baculovirus infected Sf21 cells at 0.3 uM by filter binding assay relative to control; conditions: condition cancer
[16] = target: Serine/threonine-protein kinase PLK3 (Homo sapiens) (UniProt Q9H4B4); experiment: Inhibition of N-terminal His6-tagged recombinant human Plk3 (19 to 301 residues) expressed in baculovirus infected Sf21 cells at 0.3 uM by filter binding assay relative to control
[17] = target: Fibroblast growth factor receptor 3 (Homo sapiens) (UniProt P22607); experiment: Inhibition of N-terminal His6-tagged recombinant human FGFR3 (447 to 761 residues) expressed in Sf21 cells at 3 uM by filter binding assay relative to control
Chain of Fibroblast growth factor receptor 3 (Homo sapiens) (P22607 23-806 limits assumed): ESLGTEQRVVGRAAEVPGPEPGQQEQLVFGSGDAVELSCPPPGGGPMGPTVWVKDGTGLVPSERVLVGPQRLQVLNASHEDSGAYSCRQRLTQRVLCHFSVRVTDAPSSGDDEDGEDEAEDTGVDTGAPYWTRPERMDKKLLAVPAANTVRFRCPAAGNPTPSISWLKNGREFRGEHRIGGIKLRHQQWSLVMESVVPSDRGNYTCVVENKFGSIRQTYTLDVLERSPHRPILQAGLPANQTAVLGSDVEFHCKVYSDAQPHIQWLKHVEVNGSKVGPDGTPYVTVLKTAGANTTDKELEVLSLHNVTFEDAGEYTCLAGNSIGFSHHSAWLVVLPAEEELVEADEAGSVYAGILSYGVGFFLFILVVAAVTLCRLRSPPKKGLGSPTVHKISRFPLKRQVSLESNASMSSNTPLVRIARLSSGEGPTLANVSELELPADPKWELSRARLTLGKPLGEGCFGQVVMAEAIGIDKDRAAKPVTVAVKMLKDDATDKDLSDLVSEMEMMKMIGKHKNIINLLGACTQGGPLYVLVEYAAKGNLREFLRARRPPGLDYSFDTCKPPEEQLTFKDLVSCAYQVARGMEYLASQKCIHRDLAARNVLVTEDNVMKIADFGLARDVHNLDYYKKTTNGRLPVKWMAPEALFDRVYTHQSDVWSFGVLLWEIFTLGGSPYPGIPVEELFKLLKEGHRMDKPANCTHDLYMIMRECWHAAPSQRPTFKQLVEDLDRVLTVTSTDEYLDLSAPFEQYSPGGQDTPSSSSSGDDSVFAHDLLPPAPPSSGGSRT

[18] = target: Dual specificity mitogen-activated protein kinase kinase 6 (Homo sapiens) (UniProt P52564); experiment: Inhibition of N-terminal maltose binding protein-tagged human MKK6 (4 to end residues) expressed in Escherichia coli at 3 uM by filter binding assay relative to control
Chain of Dual specificity mitogen-activated protein kinase kinase 6 (Homo sapiens) (P52564 whole entry, the tested form may be a part): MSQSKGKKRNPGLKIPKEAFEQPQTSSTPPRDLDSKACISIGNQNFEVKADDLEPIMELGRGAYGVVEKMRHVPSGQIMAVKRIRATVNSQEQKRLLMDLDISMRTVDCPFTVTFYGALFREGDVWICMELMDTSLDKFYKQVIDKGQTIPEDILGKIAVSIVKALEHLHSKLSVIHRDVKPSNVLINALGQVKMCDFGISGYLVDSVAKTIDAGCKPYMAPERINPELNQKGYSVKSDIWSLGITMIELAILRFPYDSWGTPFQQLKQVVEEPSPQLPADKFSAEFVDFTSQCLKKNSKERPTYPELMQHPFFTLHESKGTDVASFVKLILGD

[19] = target: Tyrosine-protein kinase HCK (Homo sapiens, UniProt P08631); experiment: Inhibition of N-terminal 6His-tagged recombinant human Hck (230 to 497 residues) expressed in baculovirus infected Sf21 cells by filter binding assay
[20] = target: PAS domain-containing serine/threonine-protein kinase (Homo sapiens, UniProt Q96RG2); experiment: Inhibition of human PASK by filter binding assay
Chain of PAS domain-containing serine/threonine-protein kinase (Q96RG2 whole entry, the tested form may be a part): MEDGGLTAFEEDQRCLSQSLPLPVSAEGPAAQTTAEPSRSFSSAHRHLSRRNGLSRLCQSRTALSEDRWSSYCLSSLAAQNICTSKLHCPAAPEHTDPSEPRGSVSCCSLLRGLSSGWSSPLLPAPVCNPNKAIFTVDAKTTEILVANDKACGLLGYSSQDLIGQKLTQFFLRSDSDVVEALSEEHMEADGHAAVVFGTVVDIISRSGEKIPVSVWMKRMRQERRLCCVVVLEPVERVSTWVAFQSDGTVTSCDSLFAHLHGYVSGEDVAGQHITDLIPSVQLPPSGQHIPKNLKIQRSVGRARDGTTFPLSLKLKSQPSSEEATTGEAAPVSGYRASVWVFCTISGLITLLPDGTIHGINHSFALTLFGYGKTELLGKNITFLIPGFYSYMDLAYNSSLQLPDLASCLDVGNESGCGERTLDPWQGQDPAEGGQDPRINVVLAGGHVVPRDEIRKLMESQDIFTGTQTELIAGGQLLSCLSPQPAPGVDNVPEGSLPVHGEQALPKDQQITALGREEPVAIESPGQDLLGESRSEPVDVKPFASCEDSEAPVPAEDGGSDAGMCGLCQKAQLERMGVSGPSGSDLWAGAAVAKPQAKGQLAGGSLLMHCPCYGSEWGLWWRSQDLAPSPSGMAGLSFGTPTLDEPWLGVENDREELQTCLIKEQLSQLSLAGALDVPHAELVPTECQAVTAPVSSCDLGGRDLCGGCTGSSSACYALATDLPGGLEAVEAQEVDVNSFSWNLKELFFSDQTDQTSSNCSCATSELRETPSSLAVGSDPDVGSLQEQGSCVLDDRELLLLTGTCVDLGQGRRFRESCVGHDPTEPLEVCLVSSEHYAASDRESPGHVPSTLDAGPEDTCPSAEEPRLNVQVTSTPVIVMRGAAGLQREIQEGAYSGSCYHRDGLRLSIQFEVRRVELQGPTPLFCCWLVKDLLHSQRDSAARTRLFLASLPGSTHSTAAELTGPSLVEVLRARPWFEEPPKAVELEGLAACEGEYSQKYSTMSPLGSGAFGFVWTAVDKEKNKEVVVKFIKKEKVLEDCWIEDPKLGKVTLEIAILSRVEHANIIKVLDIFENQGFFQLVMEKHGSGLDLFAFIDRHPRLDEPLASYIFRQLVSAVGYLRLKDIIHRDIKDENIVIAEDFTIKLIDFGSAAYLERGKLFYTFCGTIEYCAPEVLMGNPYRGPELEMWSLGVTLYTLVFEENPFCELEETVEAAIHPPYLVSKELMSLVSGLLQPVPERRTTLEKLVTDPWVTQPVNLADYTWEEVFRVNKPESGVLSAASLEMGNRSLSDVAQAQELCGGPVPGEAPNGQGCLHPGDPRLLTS

[21] = target: Insulin receptor (Mus musculus) (UniProt P15208); conditions: CD-1, dose 30.0 mg/kg, route po, time 4.0 hrs
Chain of Insulin receptor (Mus musculus) (P15208 28-748 limits assumed): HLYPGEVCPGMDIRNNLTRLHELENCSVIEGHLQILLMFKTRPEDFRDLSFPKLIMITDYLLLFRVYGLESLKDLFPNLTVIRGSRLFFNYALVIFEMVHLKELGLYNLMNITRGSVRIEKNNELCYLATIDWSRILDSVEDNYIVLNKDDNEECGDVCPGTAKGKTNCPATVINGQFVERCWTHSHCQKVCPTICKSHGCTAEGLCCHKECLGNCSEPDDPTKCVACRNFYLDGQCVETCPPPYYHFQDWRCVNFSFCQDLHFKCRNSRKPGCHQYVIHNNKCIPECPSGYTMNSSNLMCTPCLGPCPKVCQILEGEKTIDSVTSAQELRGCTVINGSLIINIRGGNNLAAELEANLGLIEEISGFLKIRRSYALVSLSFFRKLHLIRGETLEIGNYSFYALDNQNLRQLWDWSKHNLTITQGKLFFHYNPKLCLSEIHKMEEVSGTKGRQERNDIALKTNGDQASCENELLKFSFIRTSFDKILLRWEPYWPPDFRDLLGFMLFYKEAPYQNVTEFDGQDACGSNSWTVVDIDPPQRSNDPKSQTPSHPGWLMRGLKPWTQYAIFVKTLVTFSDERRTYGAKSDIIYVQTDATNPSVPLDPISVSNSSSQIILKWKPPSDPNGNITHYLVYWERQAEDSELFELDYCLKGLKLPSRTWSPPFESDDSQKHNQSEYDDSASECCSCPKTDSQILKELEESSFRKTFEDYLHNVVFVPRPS
Chain of Insulin receptor (Mus musculus) (P15208 753-1372 limits assumed): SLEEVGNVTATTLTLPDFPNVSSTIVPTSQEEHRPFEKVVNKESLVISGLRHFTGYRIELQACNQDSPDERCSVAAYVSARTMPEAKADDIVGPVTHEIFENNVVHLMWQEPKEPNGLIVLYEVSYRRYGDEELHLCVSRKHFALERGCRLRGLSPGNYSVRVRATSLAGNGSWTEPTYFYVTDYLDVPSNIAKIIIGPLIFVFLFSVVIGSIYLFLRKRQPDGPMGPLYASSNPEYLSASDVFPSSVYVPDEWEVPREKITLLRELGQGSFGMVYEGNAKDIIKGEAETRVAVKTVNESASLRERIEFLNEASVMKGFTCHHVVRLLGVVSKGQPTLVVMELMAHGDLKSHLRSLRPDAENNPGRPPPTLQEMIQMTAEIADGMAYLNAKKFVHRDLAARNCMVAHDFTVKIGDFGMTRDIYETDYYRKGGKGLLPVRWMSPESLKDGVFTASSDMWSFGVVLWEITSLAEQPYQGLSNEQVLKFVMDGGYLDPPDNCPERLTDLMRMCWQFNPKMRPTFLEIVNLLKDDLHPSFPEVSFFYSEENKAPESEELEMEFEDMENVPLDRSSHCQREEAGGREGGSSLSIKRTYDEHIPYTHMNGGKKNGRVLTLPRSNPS

[22] = target: Insulin receptor (Mus musculus) (UniProt P15208); conditions: CD-1, dose 30.0 mg/kg, route po, time 21.0 day
[23] = target: Insulin receptor (Mus musculus) (UniProt P15208); conditions: CD-1, dose 30.0 mg/kg, route po, time 21.0 day; remark: listed apart in the source

CCc1cc(Nc2nccc(-c3c(-c4ccc(OC)c(C(=O)Nc5c(F)cccc5F)c4)nc4ccccn34)n2)c(OC)cc1N1CCC(N2CCN(S(C)(=O)=O)CC2)CC1
IC50 [1]: > 30 µM
IC50 [2]: 0.061 µM
IC50 [3]: > 30 µM
Activity (MCF7 [4]): Active
Activity (MCF7 [5]): 76%
Activity [6]: > 20%
inhibition in vivo at 30 mg/kg [7]: > 90%
IC50 (Aurora kinase B): 4 µM
IC50 [8]: > 10 µM
IC50 [9]: > 10 µM
inhibition [10]: 11%
inhibition at 0.3 µM [11]: 2%
inhibition at 0.3 µM [12]: -8%
inhibition [13]: 10%
inhibition [14]: 1%
inhibition at 0.3 µM [15]: 0%
inhibition [16]: -10%
inhibition [17]: 25%
inhibition [18]: 0%
IC50 [19]: 0.275 µM
IC50 [20]: 4.34 µM
inhibition [21]: inactive
inhibition [22]: inactive
inhibition [23]: inactive

Reference: ChEMBL document CHEMBL5678798 (Clin Cancer Res, 2009)
